Test results taken from ChEMBL document CHEMBL6078622, “Enhancing outer membrane permeability of tetracycline antibiotics in P. aeruginosa using TOB-CIP conjugates” (RSC Med Chem, 2024).
Active and inactive are the calls of the source. The rule behind the calls is not given here.

Experiments:
[1] = test system: Pseudomonas aeruginosa; assay: Synergistic antibacterial activity against Pseudomonas aeruginosa PA264 assessed as fold change in doxycycline MIC by CLSI based broth-microdilution method relative to doxycycline alone; format: functional
[2] = test system: Pseudomonas aeruginosa; assay: Synergistic antibacterial activity against Pseudomonas aeruginosa PA100036 assessed as fractional inhibitory concentration index in presence of eravacycline by checkerboard assay; format: functional
[3] = test system: Pseudomonas aeruginosa; assay: Antibacterial activity against Pseudomonas aeruginosa PA101243 assessed as tigecycline MIC by CLSI based broth-microdilution method; format: functional
[4] = test system: Pseudomonas aeruginosa; assay: Synergistic antibacterial activity against Pseudomonas aeruginosa PA100036 in presence of tigecycline by checkerboard assay; format: functional
[5] = test system: Pseudomonas aeruginosa; assay: Antibacterial activity against Pseudomonas aeruginosa PA200 assessed as tigecycline MIC by CLSI based broth-microdilution method; format: functional
[6] = test system: Pseudomonas aeruginosa; assay: Synergistic antibacterial activity against Pseudomonas aeruginosa PA114228 assessed as fractional inhibitory concentration index in presence of minocycline by checkerboard assay; format: functional
[7] = test system: Pseudomonas aeruginosa; assay: Synergistic antibacterial activity against Pseudomonas aeruginosa PA262 assessed as fractional inhibitory concentration index in presence of eravacycline by checkerboard assay; format: functional
[8] = test system: Pseudomonas aeruginosa; assay: Synergistic antibacterial activity against Pseudomonas aeruginosa PA262 assessed as fractional inhibitory concentration index in presence of minocycline by checkerboard assay; format: functional
[9] = test system: HEK293; assay: Cytotoxicity against HEK293 cells assessed as reduction in cell viability at 162 uM; format: toxicity, cell-based; conditions: human, hek293, 162 µM
[10] = test system: HepG2; assay: Cytotoxicity against human HepG2 cells assessed as inhibition of cell vitality at 162 uM; format: functional; design: scale not given: the % may be the effect or the level left
[11] = test system: Pseudomonas aeruginosa; assay: Antibacterial activity against Pseudomonas aeruginosa PA100036 assessed as inhibition of visible bacterial growth by CLSI based broth-microdilution method; format: functional
[12] = test system: Pseudomonas aeruginosa; assay: Synergistic antibacterial activity against Pseudomonas aeruginosa PA095 assessed as fold change in eravacycline MIC by CLSI based broth-microdilution method relative to eravacycline alone; format: functional
[13] = test system: Pseudomonas aeruginosa; assay: Synergistic antibacterial activity against Pseudomonas aeruginosa PA264 assessed as fractional inhibitory concentration index in presence of doxycycline by checkerboard assay; format: functional
[14] = test system: Pseudomonas aeruginosa; assay: Synergistic antibacterial activity against Pseudomonas aeruginosa PA262 assessed as fractional inhibitory concentration index in presence of doxycycline by checkerboard assay; format: functional
[15] = test system: Pseudomonas aeruginosa; assay: Synergistic antibacterial activity against Pseudomonas aeruginosa PA114228 assessed as fold change in eravacycline MIC by CLSI based broth-microdilution method relative to eravacycline alone; format: functional
[16] = test system: Pseudomonas aeruginosa; assay: Antibacterial activity against Pseudomonas aeruginosa PA259 assessed as inhibition of visible bacterial growth by CLSI based broth-microdilution method; format: functional
[17] = test system: Pseudomonas aeruginosa; assay: Antibacterial activity against Pseudomonas aeruginosa PA259 assessed as tigecycline MIC by CLSI based broth-microdilution method; format: functional
[18] = test system: Pseudomonas aeruginosa; assay: Synergistic antibacterial activity against Pseudomonas aeruginosa PAO1 assessed as fold change in doxycycline MIC by checkerboard analysis relative to doxycycline alone; format: functional
[19] = test system: Pseudomonas aeruginosa; assay: Antibacterial activity against Pseudomonas aeruginosa PA100036 assessed as minocycline MIC by CLSI based broth-microdilution method; format: functional
[20] = test system: Escherichia; assay: Synergistic antibacterial activity against Escherichia 94474 assessed as fold change in minocycline MIC by CLSI based broth-microdilution method relative to minocycline alone; format: functional
Outline: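 Checkerboard combination assay against E. coli EC107115 (MDR) and EC94474 (colistin-resistant), run in biological duplicates; the fold change is the tetracycline MIC in combination relative to its MIC alone.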

[21] = test system: Pseudomonas aeruginosa; assay: Synergistic antibacterial activity against Pseudomonas aeruginosa PA114228 in presence of eravacycline by checkerboard assay; format: functional
[22] = test system: Pseudomonas aeruginosa; assay: Antibacterial activity against Pseudomonas aeruginosa PA262 assessed as minocycline MIC by CLSI based broth-microdilution method; format: functional
[23] = test system: Pseudomonas aeruginosa; assay: Antibacterial activity against Pseudomonas aeruginosa PAO1 assessed as inhibition of bacterial growth by measuring fold change in MIC in presence of 25 % fetal bovine serum by CLSI protocol based assay; format: functional
[24] = test system: Pseudomonas aeruginosa; assay: Synergistic antibacterial activity against Pseudomonas aeruginosa PA264 assessed as fractional inhibitory concentration index in presence of tigecycline by checkerboard assay; format: functional
[25] = test system: Pseudomonas aeruginosa; assay: Antibacterial activity against Pseudomonas aeruginosa PAO1 assessed as inhibition of visible bacterial growth by CLSI based broth-microdilution method; format: functional
[26] = test system: Pseudomonas aeruginosa; assay: Synergistic antibacterial activity against Pseudomonas aeruginosa PA101243 assessed as fold change in tigecycline MIC by CLSI based broth-microdilution method relative to tigecycline alone; format: functional
[27] = test system: Pseudomonas aeruginosa; assay: Antibacterial activity against Pseudomonas aeruginosa PAO1 assessed as inhibition of bacterial growth by measuring fold change in MIC in presence of 10 % fetal bovine serum by CLSI protocol based assay; format: functional
[28] = test system: Pseudomonas aeruginosa; assay: Synergistic antibacterial activity against Pseudomonas aeruginosa PA200 in presence of doxycycline by checkerboard assay; format: functional
[29] = test system: Pseudomonas aeruginosa; assay: Synergistic antibacterial activity against Pseudomonas aeruginosa PA095 assessed as fractional inhibitory concentration index in presence of minocycline by checkerboard assay; format: functional
[30] = test system: Pseudomonas aeruginosa; assay: Synergistic antibacterial activity against Pseudomonas aeruginosa PA101243 in presence of doxycycline by checkerboard assay; format: functional
[31] = test system: Pseudomonas aeruginosa; assay: Antibacterial activity against Pseudomonas aeruginosa PA264 assessed as reduction in bacterial load incubated for 2 hrs in presence of eravacycline by time kill assay; format: functional, organism-based
[32] = test system: Pseudomonas aeruginosa; assay: Synergistic antibacterial activity against Pseudomonas aeruginosa PA101243 assessed as fractional inhibitory concentration index in presence of doxycycline by checkerboard assay; format: functional
[33] = test system: Pseudomonas aeruginosa; assay: Antibacterial activity against Pseudomonas aeruginosa PA101243 assessed as eravacycline MIC by CLSI based broth-microdilution method; format: functional
[34] = test system: Pseudomonas aeruginosa; assay: Synergistic antibacterial activity against Pseudomonas aeruginosa PA095 in presence of doxycycline by checkerboard assay; format: functional
[35] = test system: Pseudomonas aeruginosa; assay: Synergistic antibacterial activity against Pseudomonas aeruginosa PA100036 assessed as fractional inhibitory concentration index in presence of tigecycline by checkerboard assay; format: functional
[36] = test system: Pseudomonas aeruginosa; assay: Synergistic antibacterial activity against Pseudomonas aeruginosa PA114228 assessed as fold change in minocycline MIC by CLSI based broth-microdilution method relative to minocycline alone; format: functional
[37] = test system: Pseudomonas aeruginosa; assay: Synergistic antibacterial activity against Pseudomonas aeruginosa PA095 assessed as fold change in doxycycline MIC by CLSI based broth-microdilution method relative to doxycycline alone; format: functional
[38] = test system: Pseudomonas aeruginosa; assay: Antibacterial activity against Pseudomonas aeruginosa PA095 assessed as tigecycline MIC by CLSI based broth-microdilution method; format: functional
[39] = test system: Pseudomonas aeruginosa; assay: Synergistic antibacterial activity against Pseudomonas aeruginosa PA095 assessed as fractional inhibitory concentration index in presence of eravacycline by checkerboard assay; format: functional
[40] = test system: Pseudomonas aeruginosa; assay: Synergistic antibacterial activity against Pseudomonas aeruginosa PA100036 in presence of doxycycline by checkerboard assay; format: functional
[41] = test system: Pseudomonas aeruginosa; assay: Synergistic antibacterial activity against Pseudomonas aeruginosa PA114228 in presence of tigecycline by checkerboard assay; format: functional
[42] = test system: Pseudomonas aeruginosa; assay: Synergistic antibacterial activity against Pseudomonas aeruginosa PA101243 in presence of minocycline by checkerboard assay; format: functional
[43] = test system: HEK293; assay: Cytotoxicity against HEK293 cells assessed as reduction in cell viability at 7 uM; format: toxicity, cell-based; conditions: human, hek293, 7 µM
[44] = test system: Pseudomonas aeruginosa; assay: Synergistic antibacterial activity against Pseudomonas aeruginosa PA100036 assessed as fold change in doxycycline MIC by CLSI based broth-microdilution method relative to doxycycline alone; format: functional

Question: Which results are given for `Cl.Cl.Cl.Cl.Cl.Cl.NC[C@H]1O[C@H](O[C@H]2[C@H](OCCCCCCCCCCCCNC(=O)c3cn(C4CC4)c4cc(N5CCNCC5)c(F)cc4c3=O)[C@@H](O[C@H]3O[C@H](CO)[C@@H](O)[C@H](N)[C@H]3O)[C@H](N)C[C@@H]2N)[C@H](N)C[C@@H]1O`?
Answer: fold change (FC) [1]: 16; fractional inhibitory concentration index (FICI) [2]: 0.008; MIC [3]: 4 µg/mL; MIC [4]: 8 µg/mL; MIC [5]: 0.25 µg/mL; fractional inhibitory concentration index (FICI) [6]: 0.008; fractional inhibitory concentration index (FICI) [7]: 0.062; fractional inhibitory concentration index (FICI) [8]: 0.008; Activity [9]: 60%; Activity [10]: 40%; MIC [11]: > 128 µg/mL; fold change (FC) [12]: 4; fractional inhibitory concentration index (FICI) [13]: 0.015; fractional inhibitory concentration index (FICI) [14]: 0.002; fold change (FC) [15]: 256; MIC [16]: > 128 µg/mL; MIC [17]: 0.5 µg/mL; fold change (FC) [18]: 64; MIC [19]: 0.25 µg/mL; fold change (FC) [20]: 8; MIC [21]: 8 µg/mL; MIC [22]: 2 µg/mL; fold change (FC) [23]: 128; fractional inhibitory concentration index (FICI) [24]: 0.004; MIC [25]: > 128 µg/mL; fold change (FC) [26]: 4; fold change (FC) [27]: >512; MIC [28]: 8 µg/mL; fractional inhibitory concentration index (FICI) [29]: 0.5; MIC [30]: 8 µg/mL; Activity [31]: Active; fractional inhibitory concentration index (FICI) [32]: 0.25; MIC [33]: 2 µg/mL; MIC [34]: 2 µg/mL; fractional inhibitory concentration index (FICI) [35]: 0.002; fold change (FC) [36]: 512; fold change (FC) [37]: 16; MIC [38]: 2 µg/mL; fractional inhibitory concentration index (FICI) [39]: 0.265; MIC [40]: 8 µg/mL; MIC [41]: 8 µg/mL; MIC [42]: 8 µg/mL; Activity [43]: Non-toxic; fold change (FC) [44]: 128
